# Source: PubChem (several laboratories)
# SR-BI uptake up: activators of SR-BI mediated DiI-HDL uptake, primary screen, ldlA[mSR-BI] CHO cells, DiI fluorescence; 3 h; 100 = double the neutral-control signal; activation, % at 12.5 µM; 320,000 tested, 0.096% active;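 active means mean replicate activation of at least 60% and every replicate at or above 60%; inconclusive means mean or all-replicate condition met, but not both; inactive means mean below 60% and not all replicates reaching 60%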;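 further: 0% = median plate neutral-control signal and 100% = twice that signal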
#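 Assay system: LDL receptor-deficient CHO ldlA cells overexpressing murine SR-BI / Medium: BSA-supplemented, HEPES-buffered Ham's F12, pH 7.4 / Probe or stimulus: DiI-labelled HDL at 10 µg/mL final / Timing: compound with DiI-HDL co-incubation, 3 h at 37 °C / Technique: bottom-read cell fluorescence after medium removal, ex 550/em 595 nm / Measure: HDL uptake via cellular fluorescence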
# SR-BI HDL uptake: inhibitors of SR-BI mediated HDL lipid uptake, primary screen, ldlA[mSR-BI] cells, fluorescence, single point. 320,000 tested, 0.96% active. ldlA[mSR-BI] CHO cells, DiI-HDL uptake fluorescence, 3 h. inhibition, % at 12.5 µM;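 active means mean replicate inhibition of at least 70% and a set share of replicates each scoring 70 or more; inconclusive means meets just one of the two criteria; inactive means fails both criteria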;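 further: 0% = median of neutral control wells and 100% = median of positive control wells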
# Calb FLC: C. albicans growth inhibition with fluconazole, primary screen, CaCi-2 strain, Alamar Blue fluorescence; C. albicans CaCi-2 + fluconazole, 48 h; growth inhibition, % (test concentration not listed); 300,000 tested, 0.57% active; AID 1979, 2009;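 active means growth inhibition above about 58% in most replicates, limit read from the data, passing the limit was not always enough; inconclusive means exactly half the replicates above a set limit; inactive means most replicates below a set limit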;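 further: all wells also contain fluconazole at 8 µg/ml as a sub-toxic cotreatment; 0% = median of DMSO wells and 100% = median of geldanamycin control wells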
# m5-HT2A agonist: mouse Htr2a agonists via beta-arrestin recruitment, primary screen, cell-based, luminescence; 5-hydroxytryptamine receptor 2A (Mus musculus), P35363; CHO-K1 mHTR2A beta-arrestin complementation; percent of 30 µM serotonin response; activation, % at 7.6 µM; 360,000 tested, 0.66% active; AID 624169, 2012;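 active means activation above a run cutoff, the mean activation of all tested compounds plus 3 SD, cut at about 14% in these data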;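 further: 0% = plate median of compound wells and 100% = 30 µM serotonin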
# Target sequence (P35363 whole entry, looked up): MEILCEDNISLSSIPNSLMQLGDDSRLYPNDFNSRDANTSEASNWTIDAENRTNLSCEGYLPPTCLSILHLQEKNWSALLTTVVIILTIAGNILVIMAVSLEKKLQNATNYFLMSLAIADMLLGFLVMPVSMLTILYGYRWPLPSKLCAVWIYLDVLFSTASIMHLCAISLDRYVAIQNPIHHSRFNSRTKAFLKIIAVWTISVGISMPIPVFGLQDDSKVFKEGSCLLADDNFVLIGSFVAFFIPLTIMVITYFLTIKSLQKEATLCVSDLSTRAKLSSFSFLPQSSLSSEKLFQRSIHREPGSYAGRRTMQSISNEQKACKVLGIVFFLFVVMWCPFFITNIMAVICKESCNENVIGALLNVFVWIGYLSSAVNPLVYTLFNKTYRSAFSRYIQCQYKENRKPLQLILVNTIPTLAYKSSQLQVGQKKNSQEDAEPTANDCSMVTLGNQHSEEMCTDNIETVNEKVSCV
# Insulin prom up: insulin promoter activators in MIN6 cells, imaging, high-content screening, mouse beta cells | MIN6 insulin promoter-GFP reporter; stronger effect = higher value | 190,000 tested, 0.3% active | z-score at 5 µM | AID 1625, 2009;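 active means z-score above 3 at 5 µM with at least 500 cells counted in the well; inconclusive means wells under 500 cells, flagged as cytotoxic or low count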
# beta cell repl: inducers of MIN6 beta-cell proliferation, primary screen, ATP luminescence, uHTS. 330,000 tested, 0.29% active. MIN6 cells proliferation, ATPlite luminescence, 48 h; cells starved in 0.2% serum; 100% = growth in 10% serum. proliferation, % at 10 µM;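 active means compounds whose signal lies at least 3.5 SD above the mean of all wells on their plate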;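 further: 0% = DMSO-treated cells in low-serum medium and 100% = 10% serum control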
# * hit, by the source's call; ? = inconclusive; . = no result given. This is a sample that favours compounds with a hit; in the whole collection about 2.4% have one here.
SMILES,SR-BI uptake up,SR-BI HDL uptake,Calb FLC,m5-HT2A agonist,Insulin prom up,beta cell repl
CCN(CCO)Cc1csc2ccc(Cl)cc12,70*,-70,-11,-1,-1.9,-1
Cc1cc(C)n2c(Nc3c(C)cccc3C)c(-c3cccnc3)nc2n1,.,.,.,1,.,.
O=C(N/N=C/c1cc([N+](=O)[O-])ccc1O)c1cc(-c2ccccc2)nc2ccccc12,-129,129*,-14,1,-0.47,0
Cc1ccsc1CN(C)C(=O)CN1C(=O)NC2(CCCc3ccccc32)C1=O (configuration not stated),-44,44,.,-2,.,-1
O=C1C(Cl)=C(NCCc2ccccc2)C(=O)c2ccccc21,-18,18,.,-3,.,.
O=[N+]([O-])c1ccccc1-c1nc(-c2ccc(Br)o2)no1,2,-2,-3,-5,-0.38,-1
C[C@@]12C(=O)OC(=O)[C@]1(C)C1CCC2O1,-89,89*,.,-5,.,-8
CC(C)[C@H](NC(=O)[C@@H]1Cc2c([nH]c3ccccc23)C2c3ccccc3C(=O)N21)C(=O)N1CCC[C@@H]1C(=O)O (some centres not stated),5,-5,8,2,.,-2
CCOc1cc(/C=C2/NC(=S)NC2=O)ccc1OCc1ccc([N+](=O)[O-])cc1,-73,73*,2,-3,1.7,-2
O=C(/C=C/c1ccc(O)cc1)c1ccc(NC2=C(N3CCCCC3)C(=O)c3ccccc3C2=O)cc1,-90,90*,46,-2,?,-4
CCC(C)c1ccc2oc(-c3ccc(NC(=O)Cn4cnc5c(=O)n(C)c(=O)n(C)c54)cc3)nc2c1 (configuration not stated),7,-7,5,-3,-0.29,-6
COc1ccc(C2=NS(=O)(=O)N(C)C(C(=O)Nc3ccc(C(C)=O)cc3)=C2)cc1OC,-39,39,-3,-4,.,0
CN1C(C(=O)NCc2ccc(OC(F)(F)F)cc2)CC2Cn3c(nc4cc5ccccc5cc43)C21 (configuration not stated),4,-4,6,10,-0.59,-3
COc1ccc(OC)c2sc(NC(=O)c3ccc(Cl)s3)nc12,-87,87*,0,-4,-0.28,1
O=C(COC(=O)CNS(=O)(=O)c1cccc(Br)c1)NC(=O)Nc1ccc2c(c1)OCCO2,18,-18,.,-2,0.02,.
COc1ccccc1OCCNC(=O)CCC(=O)N1CCOCC1,24,-24,.,-2,.,-2
OCC[C@@H]1C[C@H](O)[C@@H](O)[C@]2(OCc3ccc(CO)cc32)O1,.,.,.,9,.,.
COc1ccc(S(N)(=O)=O)cc1C(=O)OCC(=O)N1CC(=O)Nc2ccccc21,34,-34,.,2,.,6
CC(O)CNc1nc2ccccc2n1-c1ncnc2sc3c(c12)CCC3 (configuration not stated),-14,14,2,18*,0.32,-6
CC(C)n1c(-c2ccc(N(C)C)cc2)nc2ccccc21,-88,88*,.,-1,-2.1,-3
O=C(Nc1ccc(N2CCCC2)c(Cl)c1)c1cccc(-c2cc3ccccc3oc2=O)c1,-87,87*,8,-1,-0.59,0
COc1ccccc1C(CNC(=O)CCNS(=O)(=O)c1ccc(Br)cc1)N1CCCC1 (configuration not stated),14,-14,.,-8,.,.
CCOC(=O)c1cc(-c2ccc(OC)cc2)nc2c1c(C)nn2CCC#N,-74,74*,-3,-1,-1.9,1
CC(OC(=O)c1ccc(Cl)nc1)C(=O)NC1CCCC1 (configuration not stated),412*,-412,.,8,.,1
C[C@H](CO)N1C[C@H](C)[C@@H](CN(C)CC2CCCCC2)Oc2c(NC(=O)Cc3ccccc3)cccc2C1=O,-20,20,.,5,.,-5
SMILES,SR-BI uptake up,SR-BI HDL uptake,Calb FLC,m5-HT2A agonist,Insulin prom up,beta cell repl
CCOc1ccc(CCNC(=O)Cn2nc(C)c3c(C)n(-c4ccccc4)nc3c2=O)cc1OCC,-15,15,12,3,.,2
O=C(Nc1c(C(=O)c2ccccc2)oc2ccccc12)c1cc(-c2ccccc2O)n[nH]1,-74,74*,-3,-2,-0.49,-1
Cc1cccc(NC(=O)Nc2ccc(C#N)cc2)n1,.,.,4,2,3.4*,1
CC(C)Cn1c(=O)c2ccccc2n2c(CCC(=O)NCC3CCCO3)nnc12 (configuration not stated),10,-10,?,-5,.,-4
O=C(CN(C(=O)c1csnn1)c1ccc(Cl)cc1)NCc1ccc2c(c1)OCO2,.,.,3,1,.,0
COc1ccc(C(=O)Nc2ccc(C)c(S(=O)(=O)N3CCCCCC3)c2)cc1,-81,81*,12,2,-0.21,-4
CN(CC(=O)Nc1cccc(F)c1)C(=O)CN1C(=O)NC2(CCCCC2)C1=O,4,-4,-6,-3,.,4
COc1ccc(C=NNC(=O)c2ccccc2NS(=O)(=O)c2cccs2)cc1O,-1,1,.,3,.,-2
COc1ccccc1CN1CC(C(=O)N2CCC(C(=O)c3ccccc3)CC2)CCC1=O (configuration not stated),7,-7,-4,-3,.,-1
Cc1ccc(-c2nc(N/N=C/c3cccc([N+](=O)[O-])c3)c3ccccc3n2)cc1,-74,74*,-4,8,.,-6
O=C(CN1CCCc2ccccc21)NC(=O)NCc1ccccc1,9,-9,-4,-1,-0.16,0
COc1ccccc1C(=O)NNC(=O)c1ccc(C)cc1,-7,7,3,-3,.,-3
COc1cnc(-c2ccccn2)nc1Sc1ccccc1Cl,2,-2,81*,-9,.,-6
COc1cc(OC)cc(C(=O)N[C@H](C(=O)Nc2nc(-c3ccc(OC)c(OC)c3)cs2)C(C)C)c1,.,.,5,-1,-0.58,-2
CCN(c1ccccc1)S(=O)(=O)c1ccc(Cl)c(NC(=O)CN(C)C2CCN(C)CC2)c1,.,.,78*,-3,0.09,-3
C[C@H](CO)N1C[C@H](C)[C@@H](CN(C)C(=O)NC2CCCCC2)Oc2ccc(NC(=O)Nc3ccccc3)cc2C1=O,-8,8,.,8,.,-2
CCc1nc2ccc(C(=O)Nc3ccc(NC(C)=O)cc3)cc2nc1CC,-83,83*,-24,-3,0.09,2
Cc1ccc(NC(=S)NCc2ccc3c(c2)OCO3)cc1,8,-8,-29,-1,-0.39,0
CC(C)(C)NCCC(O)c1cc(C(F)(F)F)nc2c(C(F)(F)F)cccc12 (configuration not stated),23,-23,.,5,.,.
Cc1cccc(-n2ncc3c2CCCC3NC(=O)CCN2CCCCO2)c1C (configuration not stated),17,-17,-9,1,.,0
Cc1ccccc1C(=O)Nc1ccnn1C1CCN(C(=O)c2cnsn2)CC1,-22,22,-2,7,.,-1
COCCN1C[C@@H](CO)O[C@@H](n2cnc3c(NCc4ccncc4)ncnc32)C1,.,.,.,-2,.,.
